Screens as filed in PubChem.
Rin1 Abl inh = inhibitors of Rin1-Abl protein binding, primary screen, biochemical, TR-FRET; inhibition, % at 7.35 µM; Tyrosine-protein kinase ABL1 (Homo sapiens) + Ras and Rab interactor 1 (Homo sapiens), …; 0.4% of 360,000 active; in the data active = inhibition above about 5%, passing the limit was not always enough
Tb MetRS inh = T. brucei MetRS inhibitors, primary screen, biochemical, luminescence; AID 624268, 2012; methionyl-tRNA synthetase (Trypanosoma brucei brucei); inhibition, % at 11.9 µM; 0.4% of 360,000 active; purified T. brucei MetRS, ATP depletion, Kinase-Glo luminescence;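 active = inhibition above a per-plate cutoff of the control wells' mean inhibition plus 3 SD, cut at about 5.5% in these data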;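 note: 0% = DMSO wells median and 100% = median of wells with control inhibitor compound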
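Measured by: Kinase-Glo luciferase luminescence reporting remaining unconsumed ATP. Material: purified T. brucei MetRS enzyme. Doses: 11.9 µM compound single dose, 0.9% DMSO. Medium: HEPES buffer containing pyrophosphatase, BSA, spermine, DTT. Times: 15 min preincubation, 2 h reaction, all 25 °C. Reagent: methionine, ATP and bulk E. coli tRNA.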
ATG4B inh = ATG4B protease inhibitors, primary screen, biochemical, fluorescence, uHTS. Cysteine protease ATG4B (Homo sapiens), Q9Y4P1. ATG4B cleavage of LC3-PLA2, NBD-HPC fluorescence, 1 h. inhibition, % at 8.33 µM. 0.51% of 340,000 active. AID 504462, 2011; in the data active = inhibition above about 40%
UCH37 inh = inhibitors of human UCH37 deubiquitinase, primary screen, biochemical, Ub-AMC cleavage, fluorescence; purified proteasome/UCH37; inhibition, % (concentration not given with the values); 0.33% of 330,000 active; AID 588478, 2011;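 active = mean inhibition over replicate wells above about 20%, limit read from the data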;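 note: 0% = compound-free wells with enzyme and 100% = wells lacking proteasome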
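Signal – fluorescence, ex 355 nm, em 460 nm · System – Proteasome-bound UCH37 · Input – 0.15 nM proteasome as dispensed · Timing – 30 min preincubation with enzyme, 25 min cleavage at room temperature · Read-out basis – percent inhibition of cleavage signal versus uninhibited and no-proteasome wells · Medium – Tris-HCl pH 7.4 with ATP-MgCl2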
Rin1 Abl conf = Rin1-Abl binding inhibitor retest, confirmation, biochemical, TR-FRET; shares compounds with Rin1 Abl inh; purified proteins; inhibition, % at 7.35 µM; 49% of 1,300 active; AID 602124, 2011
GFP quencher = GFP fluorescence inhibitors and quenchers, artefact control for Rin1-Abl interaction inhibitor project, biochemical | AID 602125, 2011 | shares compounds with Rin1 Abl inh | inhibitors/quenchers counterscreen | inhibition, % at 6.75 µM | 8.5% of 1,300 active;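 note: ABL1-eGFP fusion protein alone without its partner RIN1-SBP; 0% = protein with vehicle and 100% = wells lacking protein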
GFP quench dose = GFP fluorescence inhibitors and quenchers, dose response, artefact control for Rin1-Abl interaction inhibitor project, biochemical. shares compounds with Rin1 Abl inh. GFP fluorescence interference/quenching counterscreen. IC50, µM. 230 tested, under 10 active. AID 602182, 2012; call rule not given here;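 note: ABL1-eGFP fusion protein alone without its RIN1 binding partner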
Starred values were filed as active, the others as inactive; / = no result given. A selection: hits, their analogues and other compounds. The true share with any hit is near 1.4%. Cut-off read from the data, not from the text of the source, unless noted: active = inhibition above about 6.5%; inactive = the rest.

SMILES	Rin1 Abl inh	Tb MetRS inh	ATG4B inh	UCH37 inh	Rin1 Abl conf	GFP quencher	others
COc1cccc(Cn2nnc(C(=O)NCc3ccc4c(c3)OCO4)c2N)c1	9.1*	-1	-13	1	7.3*	-1
COc1cc(C(=O)Nc2ccc(O)cc2C(=O)O)ccc1OC(C)=O	71*	0	9	2	72*	0	GFP quench dose=>68
COc1cc2nc(Nc3ccc(F)cc3)nc(N)c2cc1OC	14*	5	-2	-15	16*	0
CCOC(=O)C1CCN(C(=O)c2cccc(NC3=NC4CS(=O)(=O)CC4S3)c2)CC1 (stereo not given)	18*	0	-5	2	15*	-1
O=C(NCc1cccc(C(F)(F)F)c1)c1cc(Cl)ccc1Cl	-2	-1	1	7	/	/
Cc1ccc(C(=O)Nc2ccc3c(c2)OCCO3)c(C)c1	-1	-1	0	0	/	/
CCOc1ccc(-c2noc(-c3cccnc3)n2)cc1OCC	-1	0	1	1	/	/
COc1ccc(Cl)cc1NS(=O)(=O)c1c(C)[nH]c(C)c1C(=O)N1CCCCC1	6	1	-8	0	/	/
C=CCN(CC=C)C(=O)C1CC(=O)N(c2ccc(Br)cc2)C1 (stereo not given)	1	-1	-3	3	/	/
CS/C(=N\S(=O)(=O)c1cccs1)Nc1ccc(F)c(Cl)c1	5.0*	1	-5	2	-3	1
O=C(NCc1ccco1)C1CC(=O)N(c2ccc(F)cc2)C1 (stereo not given)	-3	0	-7	0	/	/
CNC(=O)c1[nH]cnc1C(=O)N[C@@H](Cc1ccccc1)C(=O)OC(C)(C)C	3	0	10	5	/	/
CCOc1ccc(C2=NNC(c3cccs3)=Nc3ccc(OC)cc32)cc1OCC	-2	-1	36	9	/	/
O=C(NCc1cccs1)c1cccc(N2CCCC2=O)c1	-3	0	-1	1	/	/
Cn1cccc1Cc1nnc(SCC(=O)Nc2nccs2)n1CCc1ccccc1	-1	-2	8	3	/	/
COc1ccc(S(=O)(=O)N(C)C[C@H]2Oc3ccc(NC(=O)C4CC4)cc3C(=O)N([C@H](C)CO)C[C@@H]2C)cc1	19*	0	0	2	26*	-1
COC(=O)c1cc(NC(=O)CC2SCCNC2=O)cc(C(=O)OC)c1 (stereo not given)	-1	-2	7	2	/	/
Cc1cccc(S(=O)(=O)N(CC(=O)Nc2ccccc2C)Cc2ccco2)c1	-2	-2	-6	1	/	/
Cc1ccc(NC(=O)CSc2nc3c(c(=O)n(C)c(=O)n3C)n2C)cc1	6.8*	-1	2	0	0	-4
CCOc1ccc(/C=N/Nc2cc(N3CCOCC3)ncn2)c(O)c1	8.3*	-1	/	/	2	2
O=C1CNC(=O)N1CC(O)Cn1c2ccccc2c2ccccc21 (stereo not given)	24*	-1	-14	4	28*	-1	GFP quench dose=>67
Cc1cc2c(N)cccc2nn1	12*	1	16	/	-7	1
CC(=O)NN1C(=O)/C(=C/c2ccc(Br)o2)SC1=S	6.5*	0	13	8	-2	0
CCOC(=O)CCCCCC(=O)Nc1ccc2c(c1)C(=O)N([C@H](C)CO)C[C@@H](C)[C@@H](CN(C)C(=O)CCC(F)(F)F)OCCCC[C@H](C)O2	51*	0	/	/	55*	0	GFP quench dose=>68
Cc1ccsc1C(=O)NN=Cc1ccc2c(c1)OCO2	/	/	/	0	/	/
SMILES	Rin1 Abl inh	Tb MetRS inh	ATG4B inh	UCH37 inh	Rin1 Abl conf	GFP quencher	others
NCCSC1CC(=O)N(c2ccc(Cl)c(Cl)c2)C1=O (stereo not given)	1	0	3	7	/	/
Cc1nc2sc3c(c2c(=O)[nH]1)CCCC3	2	0	-3	1	/	/
CCOCc1nnc(NC(=O)c2c(OC)cccc2OC)s1	22*	0	-6	-1	24*	0	GFP quench dose=>67
O=C(COc1ccc2c(-c3ccccc3)cc(=O)oc2c1)N[C@@H](Cc1c[nH]c2ccc(O)cc12)C(=O)O	-3	1	-13	8	/	/
CC1(Cc2ccc3c(c2)OCO3)C(=O)Nc2ccc(-c3cccc(C(F)(F)F)c3)cc21 (stereo not given)	7.7*	0	/	/	-2	0
Cc1ccc(/C=C/C(=O)c2ccccc2)cc1	0	0	7	4	/	/
O=C(Nc1ccccc1N1CCN(C(=O)c2ccc(Cl)cc2)CC1)c1cccnc1	17*	-1	-5	3	23*	1	GFP quench dose=>68
CCOc1ccc(NC(=S)NC(=O)c2cccnc2)c([N+](=O)[O-])c1	-6	-1	-13	5	/	/
CCOc1ccc(CCNC(=O)CN2C(=O)CCSc3ccccc32)cc1	11*	-1	-2	2	1	0
CC1(C)CCN2CCC(C)(C)c3c(O)ccc1c32	7.6*	0	1	/	2	1
CCOC(=O)c1ccccc1NC(=O)Cc1ccc(S(=O)(=O)N2CCCC2)s1	3	0	-1	-3	/	/
CCOC(=O)C1CCN(C(=O)Nc2ccc(NC(=O)C3CCN(C(=O)OCC)CC3)cc2)CC1	14*	-1	-1	-2	11*	0
O=S(=O)(Nc1nccs1)c1ccc(Br)cc1	11*	1	2	0	-2	0
Oc1c(CN2CCOCC2)cc(CN2CCOCC2)c(O)c1O	23*	0	1	5	7.0*	6
CC(=O)c1ccc(NC(=O)C2(S(=O)(=O)c3ccccc3)CC2)cc1	10*	0	0	5	-2	-1
CN(C(=O)c1ccc(NC(=O)Cc2cccc(NC(=O)C3CCN(C(=O)C4CCCCC4)CC3)c2)cc1)C1CC1	14*	0	-8	/	26*	-1	GFP quench dose=>67
CCON=C1C(=O)N(c2ccccc2)c2ccccc21	/	/	/	2	/	/
